{"source": "paper PMC5520516", "about": "(British Journal of Cancer, 2017)", "key": {"[1]": {"tested_on": "NCI 60-cell line panel (60 human tumour cell lines)", "details": "cited from earlier work"}, "[2]": {"details": "cited from earlier work"}, "[3]": {"details": "at 30 min; ref Burger et al, 2007; cited from earlier work"}, "[4]": {"tested_on": "two human renal cell cancer HTXs, a breast cancer HTX and a murine syngeneic colon cancer", "details": "P<0.01; ref Burger et al, 2007; cited from earlier work"}, "[5]": {"tested_on": "well-vascularised breast cancer HTX", "assay": "Antitumour activity in well-vascularised breast cancer HTX", "type": "in vivo, human", "details": "for antitumour activity at tolerated doses / antitumour activity at toxic dose levels: SD, i.p."}, "microtubules": {"tested_on": "microtubules", "details": "ref Bonezzi et al, 2009; cited from earlier work"}, "tumour blood vessels": {"tested_on": "tumour blood vessels", "details": "in vivo; ref Bonezzi et al, 2009; cited from earlier work"}, "endothelial cell": {"tested_on": "endothelial cell", "details": "in vitro; ref Bonezzi et al, 2009; cited from earlier work"}, "[6]": {"tested_on": "NCI 60-cell line panel (60 human tumour cell lines)", "assay": "NCI in vitro 60-cell line screen", "type": "cell-based", "in_short": "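Test compounds were run in each of the 60 human tumour cell lines for 48 h of drug exposure. The data were summarised as a mean graph with COMPARE analysis.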"}, "[7]": {"assay": "Pre-formulation / solubility", "type": "physicochemical"}, "[8]": {"tested_on": "doxorubicin-resistant, oestrogen receptor negative human breast cancer xenograft MT-3/ADR", "assay": "Antitumour activity in MT-3/ADR xenograft", "type": "in vivo"}, "advanced cancer": {"tested_on": "advanced cancer", "details": "phase I, ref Seckl et al, 2012, cited from earlier work"}, "[9]": {"details": "ref Bradshaw and Westwell, 2004"}}, "note": "pIC50: −log10 of the molar value. Counter-ions that a name gives are not always drawn. Like-named read-outs stand apart in the source and are kept apart here."}
{"smiles": "Cc1cc(-c2nc3cc(F)ccc3s2)ccc1N", "note": "[5F 203]", "values": [{"measurement": "GI50", "setting": "[1]; NCI 60-cell line screen, ref Bradshaw and Westwell, 2004", "value": "low nanomolar"}, {"measurement": "selectivity in NCI 60-cell line screen", "setting": "[1]; [9]", "value": "selectivity against breast and ovarian cancer sub-panels"}]}
{"smiles": "COc1ccc(/C=C\\c2cc(OC)c(OC)c(OC)c2)cc1O", "note": "[Combretastatin A-4, reference compound]", "values": [{"measurement": "solubility", "setting": "[2]; ref Dark et al, 1997, Tozer et al, 2002", "value": "poorly soluble"}]}
{"smiles": "COc1ccc(C2=CN3C(=O)c4cc(OC)c(OC)cc4N=C[C@@H]3C2)cc1", "note": "[DRH-417]", "values": [{"measurement": "peak plasma concentration", "setting": "[3]", "value": 171, "unit": "nM"}, {"measurement": "pIC50", "setting": "[1]; read-out: mean IC50, NCI 60-cell line panel, ref Burger et al, 2007", "value": 8.52}, {"measurement": "antitumour activity in vivo", "setting": "[4]", "value": "marked activity"}]}
{"smiles": "COc1ccc(-c2cncn2-c2cc(OC)c(OC)c(OC)c2)cc1", "note": "[NSC733436]", "values": [{"measurement": "antitumour activity at tolerated doses", "setting": "[5]", "value": "moderate"}, {"measurement": "antitumour activity at toxic dose levels", "setting": "[5]", "value": "more pronounced"}, {"measurement": "effect on microtubules", "setting": "microtubules", "value": "disorganised microtubules"}, {"measurement": "blood vessel shutdown and tumour necrosis", "setting": "tumour blood vessels", "value": "caused blood vessel shutdown and tumour necrosis"}, {"measurement": "effect on endothelial cell morphology and capillary formation", "setting": "endothelial cell", "value": "selectively affected endothelial cell morphology and capillary formation"}]}
{"smiles": "COc1ccc(-c2cncn2-c2cc(OC)c(OC)c(OC)c2)cc1F", "note": "[NSC736359]", "values": [{"measurement": "antitumour activity at tolerated doses", "setting": "[5]", "value": "moderate"}, {"measurement": "antitumour activity at toxic dose levels", "setting": "[5]", "value": "more pronounced"}, {"measurement": "effect on microtubules", "setting": "microtubules", "value": "disorganised microtubules"}, {"measurement": "blood vessel shutdown and tumour necrosis", "setting": "tumour blood vessels", "value": "caused blood vessel shutdown and tumour necrosis"}, {"measurement": "effect on endothelial cell morphology and capillary formation", "setting": "endothelial cell", "value": "selectively affected endothelial cell morphology and capillary formation"}]}
{"smiles": "COc1cc(-n2cncc2-c2ccc3ccccc3c2)cc(OC)c1OC", "note": "[NSC736992]", "values": [{"measurement": "antitumour activity at tolerated doses", "setting": "[5]", "value": "moderate"}, {"measurement": "antitumour activity at toxic dose levels", "setting": "[5]", "value": "more pronounced"}, {"measurement": "effect on microtubules", "setting": "microtubules", "value": "disorganised microtubules"}, {"measurement": "blood vessel shutdown and tumour necrosis", "setting": "tumour blood vessels", "value": "caused blood vessel shutdown and tumour necrosis"}, {"measurement": "effect on endothelial cell morphology and capillary formation", "setting": "endothelial cell", "value": "selectively affected endothelial cell morphology and capillary formation"}]}
{"smiles": "COc1ccc2c(c1)[nH]c(=O)c1c3ccccc3cn21", "note": "[NSC 734237]", "values": [{"measurement": "differential activity", "setting": "[6]", "value": "reasonable, but inconclusive"}, {"measurement": "solubility", "setting": "[7]", "value": "quite insoluble"}, {"measurement": "antitumour activity at the MTD", "setting": "[8]; MTD, i.p., d8–12, 15–19", "value": "significant activity"}, {"measurement": "antitumour activity", "setting": "[8]; i.p., d8–12, 15–19", "value": "dose-dependent antitumour activity"}, {"measurement": "CD31+ microvessel density (immunohistochemistry)", "setting": "[8]; in vivo", "value": "dose-dependent reduction"}, {"measurement": "Ki-67 staining (immunohistochemistry)", "setting": "[8]; in vivo", "value": "dose-dependent reduction"}]}
{"smiles": "Cc1cc(-c2nc3cc(F)ccc3s2)ccc1NC(=O)[C@@H](N)CCCCN.Cl.Cl", "note": "[Phortress]", "values": [{"measurement": "water solubility", "setting": "[2]; [9]", "value": "water-soluble"}, {"measurement": "MTD", "setting": "advanced cancer; preliminary data", "value": "not reached"}, {"measurement": "tolerability", "setting": "advanced cancer; preliminary data", "value": "well tolerated"}, {"measurement": "patients classified as having stable disease", "setting": "advanced cancer; Thirty-three per cent of the patients", "value": "14/42"}]}
{"smiles": "COc1cc(-n2cncc2-c2ccc3ccccc3c2)cc(OC)c1OC", "note": "[water-soluble salt of NSC736992]", "values": [{"measurement": "density (size and number) of CD31+ blood vessels", "setting": "[5]; alone or in combination", "value": "not affected"}, {"measurement": "efficacy in combination with carboplatin or taxol", "setting": "[5]; combination with carboplatin or taxol", "value": "not increased"}, {"measurement": "efficacy (additional studies)", "setting": "[5]; same HTX, also with other treatment schedules", "value": "moderate to borderline"}]}
